Measured values published in ChEMBL document CHEMBL3525967, “In vitro glucuronidation of the antibacterial triclocarban and its oxidative metabolites” (Drug Metab Dispos, 2012).

What was measured:
Format in all cases: ADME
[1] = Drug metabolism in B6C3F1 mouse liver microsomes after 30 mins by LC-ESI-MS analysis
Procedure, shortened: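 2'-OH-TCC at 0.2, 0.5, 1, 2, 3, 5, 10 and 50 µM incubated with liver microsomes (alamethicin, MgCl2, saccharolactone, UDPGA; 37 °C), sampled at 5, 10, 15 and 30 min. Samples ≥5 µM diluted 1:9 in ACN; LC-ESI-MS. KM and vmax fitted from rate vs concentration; intrinsic clearance derived from these; mean and SD of three.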

[2] = target: T1, UDP-glucuronosyltransferase 1A4 (Homo sapiens, UniProt P22310); assay: Drug metabolism assessed as human UGT1A4-mediated N-glucuronide-triclocarban formation expressed in baculovirus infected insect sf9 cells incubated for 5 mins prior to UDPGA addition measured after 5 to 30 mins by LC-UV analysis
T1 sequence (P22310 whole entry): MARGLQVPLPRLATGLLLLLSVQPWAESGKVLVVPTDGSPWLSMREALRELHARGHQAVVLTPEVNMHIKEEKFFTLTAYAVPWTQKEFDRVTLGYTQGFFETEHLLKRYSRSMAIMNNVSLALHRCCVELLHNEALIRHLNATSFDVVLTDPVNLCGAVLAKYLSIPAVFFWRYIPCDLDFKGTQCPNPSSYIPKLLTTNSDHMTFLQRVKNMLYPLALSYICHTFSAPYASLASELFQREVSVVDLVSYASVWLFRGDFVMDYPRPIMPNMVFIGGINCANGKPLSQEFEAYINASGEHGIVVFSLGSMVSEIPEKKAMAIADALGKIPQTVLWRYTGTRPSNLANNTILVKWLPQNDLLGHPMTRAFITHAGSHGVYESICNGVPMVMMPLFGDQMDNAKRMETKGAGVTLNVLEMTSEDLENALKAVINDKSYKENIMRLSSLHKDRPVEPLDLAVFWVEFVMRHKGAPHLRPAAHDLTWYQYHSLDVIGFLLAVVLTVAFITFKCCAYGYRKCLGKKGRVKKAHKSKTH
Procedure, shortened: (§1)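 Microsomes or UGT Supersomes (5 µg protein) were held 15 min on ice with alamethicin in 100 mM potassium phosphate pH 7.4. TCC was added at 10 µM (2% DMSO) with 10 mM MgCl2 and 10 mM saccharolactone, pre-warmed 5 min at 37 °C, then started with UDPGA. Samples at 5, 10, 15 and 30 min were quenched in ACN. Product was read by LC-UV at 265 nm; rate came from regression over time, three incubations.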

[3] = target: T2, UDP-glucuronosyltransferase 1A9 (Homo sapiens, UniProt O60656); assay: Drug metabolism assessed as human UGT1A9-mediated N-glucuronide-triclocarban formation expressed in baculovirus infected insect sf9 cells incubated for 5 mins prior to UDPGA addition measured after 30 mins by LC-ESI-MS analysis; conditions: sf9, 0.5 h
T2 sequence (O60656 whole entry): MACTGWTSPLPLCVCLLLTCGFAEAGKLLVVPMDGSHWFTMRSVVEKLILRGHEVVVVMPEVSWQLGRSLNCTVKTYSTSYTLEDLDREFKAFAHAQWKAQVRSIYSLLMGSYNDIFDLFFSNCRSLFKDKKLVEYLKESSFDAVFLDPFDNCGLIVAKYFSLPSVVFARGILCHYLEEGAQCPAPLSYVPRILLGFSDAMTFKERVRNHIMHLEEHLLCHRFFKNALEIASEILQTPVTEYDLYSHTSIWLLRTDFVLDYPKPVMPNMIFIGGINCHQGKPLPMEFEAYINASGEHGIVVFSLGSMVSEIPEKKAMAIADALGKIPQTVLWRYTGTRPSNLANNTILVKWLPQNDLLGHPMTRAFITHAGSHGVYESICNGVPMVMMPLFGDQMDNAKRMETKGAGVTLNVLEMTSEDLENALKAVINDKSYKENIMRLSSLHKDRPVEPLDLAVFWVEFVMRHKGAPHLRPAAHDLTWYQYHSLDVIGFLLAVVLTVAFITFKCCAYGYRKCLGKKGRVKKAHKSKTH
Procedure, shortened: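 TCC was incubated at 10 µM (2% DMSO) in 100 mM phosphate pH 7.4 with alamethicin-treated microsomes or Supersomes, 10 mM MgCl2 and 10 mM saccharolactone. After 5 min pre-incubation at 37 °C, UDPGA was added to start the reaction. Protein was raised up to 2 mg/mL. Samples were quenched in ACN with 1 µM DCC internal standard, centrifuged, and N-glucuronides detected by LC-ESI-MS/MS in SRM mode.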

[4] = target: T3, UDP-glucuronosyltransferase 1A7 (Homo sapiens, UniProt Q9HAW7); assay: Drug metabolism assessed as human UGT1A7-mediated N'-glucuronide-triclocarban formation expressed in baculovirus infected insect sf9 cells incubated for 5 mins prior to UDPGA addition measured after 5 to 30 mins by LC-UV analysis; procedure, shortened: as §1
T3 sequence (Q9HAW7 whole entry): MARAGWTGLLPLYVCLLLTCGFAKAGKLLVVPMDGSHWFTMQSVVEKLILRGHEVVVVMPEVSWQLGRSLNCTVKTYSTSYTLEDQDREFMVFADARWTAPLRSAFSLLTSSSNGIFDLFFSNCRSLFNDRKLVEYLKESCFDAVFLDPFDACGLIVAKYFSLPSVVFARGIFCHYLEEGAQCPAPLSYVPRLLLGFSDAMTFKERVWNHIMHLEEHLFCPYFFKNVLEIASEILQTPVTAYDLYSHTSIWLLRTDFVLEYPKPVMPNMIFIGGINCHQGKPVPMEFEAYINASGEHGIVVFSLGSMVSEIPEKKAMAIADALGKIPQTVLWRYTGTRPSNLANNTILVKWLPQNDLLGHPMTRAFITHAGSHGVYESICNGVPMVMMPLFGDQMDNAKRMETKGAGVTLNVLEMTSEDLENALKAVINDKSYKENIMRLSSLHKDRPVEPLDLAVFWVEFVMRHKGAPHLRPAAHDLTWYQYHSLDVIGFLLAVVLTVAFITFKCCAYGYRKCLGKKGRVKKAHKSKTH

`O=C(Nc1ccc(Cl)c(Cl)c1)Nc1ccc(Cl)cc1O` showed a Km at 0.5 h ([1]; B6C3F1, mouse, liver microsomes) of 2.46 µM and a Vmax ([1]; mouse, microsomes, 0.5 h) of 1.45 nmol/min/mg.
For `O=C(Nc1ccc(Cl)cc1)Nc1ccc(Cl)c(Cl)c1` [TRICLOCARBAN], the Drug metabolism [2] was “metabolite_not_detected”, the Drug metabolism [3] was “metabolite_detected” and the Drug metabolism [4] was “metabolite_not_detected”.
